In ChEMBL document CHEMBL1152126 (Bioorg Med Chem, 2008):
Blank lines part the entries; values can stand above or below the compound they belong to. Activity calls are given as the source filed them. No cut-off for these calls is given here.

Columns and labels:
[1] = molecular target: 72 kDa type IV collagenase (Homo sapiens, UniProt P08253); test: Inhibition of human recombinant pro-MMP2 by spectrofluorimeter
How it was run: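 Pro-MMP-2 activated with […], 37 °C, 2 h. Assay: 1–2 nM enzyme in 50 mM Tris–HCl pH 7.5, 150 mM NaCl, 5 mM CaCl₂, 25 °C; 30 min inhibitor preincubation, then quenched fluorogenic substrate.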

Interstitial collagenase = molecular target: T1, Interstitial collagenase (Homo sapiens, UniProt P03956); test: Inhibition of human recombinant pro-MMP1 by spectrofluorimeter
T1 sequence (P03956 whole entry): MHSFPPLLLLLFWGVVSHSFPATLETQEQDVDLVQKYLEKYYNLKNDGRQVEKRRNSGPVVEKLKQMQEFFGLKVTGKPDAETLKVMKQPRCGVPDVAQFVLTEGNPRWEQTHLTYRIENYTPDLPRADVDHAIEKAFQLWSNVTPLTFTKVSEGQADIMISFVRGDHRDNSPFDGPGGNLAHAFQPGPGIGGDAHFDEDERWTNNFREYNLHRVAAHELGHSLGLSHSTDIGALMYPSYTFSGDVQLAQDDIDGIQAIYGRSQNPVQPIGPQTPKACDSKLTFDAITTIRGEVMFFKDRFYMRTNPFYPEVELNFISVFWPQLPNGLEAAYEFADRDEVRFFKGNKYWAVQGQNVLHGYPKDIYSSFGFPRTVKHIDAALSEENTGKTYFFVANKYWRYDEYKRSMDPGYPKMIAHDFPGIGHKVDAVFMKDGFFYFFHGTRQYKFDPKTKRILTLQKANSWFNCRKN

[2] = molecular target: Matrix metalloproteinase-14 (Homo sapiens, UniProt P50281); test: Inhibition of human recombinant MMP14 catalytic domain by spectrofluorimeter
How it was run: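 Human recombinant MT1-MMP catalytic domain at 1–2 nM in 50 mM Tris–HCl pH 7.5, 150 mM NaCl, 5 mM CaCl₂ at 25 °C. Inhibitors at 5–7 concentrations preincubated with enzyme for 30 min, then quenched fluorogenic peptide substrate added. Percent inhibition measured in triplicate within a 20–80% inhibition range.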

[3] = molecular target: Matrix metalloproteinase-9 (Homo sapiens, UniProt P14780); test: Inhibition of human recombinant pro-MMP9 by spectrofluorimeter
How it was run: (§1)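 Pro-enzymes (human recombinant) freshly activated with […] at 37 °C for 2 h. Activated MMP at 1–2 nM in 50 mM Tris–HCl pH 7.5, 150 mM NaCl, 5 mM CaCl₂ at 25 °C, preincubated 30 min with inhibitor before quenched fluorogenic substrate. Percent inhibition from triplicates at 5–7 concentrations within the 20–80% range.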

Stromelysin-1 = Stromelysin-1 (Homo sapiens, UniProt P08254); test: Inhibition of human recombinant MMP3 catalytic domain by spectrofluorimeter
How it was run: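 MMP-3 human recombinant catalytic domain (1–2 nM) was assayed in 50 mM Tris–HCl pH 7.5, 5 mM CaCl₂, […] at 25 °C. Enzyme and inhibitor were preincubated for 30 min before quenched fluorogenic substrate was added. Triplicate percent inhibition was taken at 5–7 inhibitor concentrations spanning 20–80% inhibition.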

Matrilysin = molecular target: T2, Matrilysin (Homo sapiens, UniProt P09237); test: Inhibition of human recombinant pro-MMP7 by spectrofluorimeter; how it was run: as §1
T2 sequence (P09237 whole entry): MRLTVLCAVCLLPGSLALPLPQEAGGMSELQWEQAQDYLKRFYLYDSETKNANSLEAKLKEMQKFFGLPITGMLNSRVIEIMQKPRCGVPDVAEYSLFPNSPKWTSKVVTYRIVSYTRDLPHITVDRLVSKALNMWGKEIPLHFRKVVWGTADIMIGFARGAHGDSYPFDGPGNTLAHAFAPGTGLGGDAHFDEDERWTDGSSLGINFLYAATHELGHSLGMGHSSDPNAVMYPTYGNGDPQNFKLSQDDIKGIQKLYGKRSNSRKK

Homo sapiens = species: Homo sapiens; test: Selectivity ratio of IC50 for human recombinant pro-MMP2 to IC50 for human recombinant pro-MMP1

Stromelysin-1, sequence (P08254 whole entry, the tested form may be a part): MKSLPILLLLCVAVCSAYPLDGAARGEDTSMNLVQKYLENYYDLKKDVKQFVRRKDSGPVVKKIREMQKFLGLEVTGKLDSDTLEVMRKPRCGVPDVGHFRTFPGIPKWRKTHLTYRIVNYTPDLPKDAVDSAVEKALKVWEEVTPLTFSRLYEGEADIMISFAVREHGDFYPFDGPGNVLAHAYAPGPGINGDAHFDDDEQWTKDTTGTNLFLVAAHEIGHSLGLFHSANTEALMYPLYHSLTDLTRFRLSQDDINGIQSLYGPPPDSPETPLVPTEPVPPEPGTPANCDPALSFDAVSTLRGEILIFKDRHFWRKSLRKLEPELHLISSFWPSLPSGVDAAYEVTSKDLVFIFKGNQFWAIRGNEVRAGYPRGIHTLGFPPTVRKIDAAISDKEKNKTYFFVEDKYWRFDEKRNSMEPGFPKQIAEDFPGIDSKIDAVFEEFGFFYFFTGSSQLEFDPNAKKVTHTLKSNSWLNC
Matrix metalloproteinase-9, sequence (P14780 whole entry): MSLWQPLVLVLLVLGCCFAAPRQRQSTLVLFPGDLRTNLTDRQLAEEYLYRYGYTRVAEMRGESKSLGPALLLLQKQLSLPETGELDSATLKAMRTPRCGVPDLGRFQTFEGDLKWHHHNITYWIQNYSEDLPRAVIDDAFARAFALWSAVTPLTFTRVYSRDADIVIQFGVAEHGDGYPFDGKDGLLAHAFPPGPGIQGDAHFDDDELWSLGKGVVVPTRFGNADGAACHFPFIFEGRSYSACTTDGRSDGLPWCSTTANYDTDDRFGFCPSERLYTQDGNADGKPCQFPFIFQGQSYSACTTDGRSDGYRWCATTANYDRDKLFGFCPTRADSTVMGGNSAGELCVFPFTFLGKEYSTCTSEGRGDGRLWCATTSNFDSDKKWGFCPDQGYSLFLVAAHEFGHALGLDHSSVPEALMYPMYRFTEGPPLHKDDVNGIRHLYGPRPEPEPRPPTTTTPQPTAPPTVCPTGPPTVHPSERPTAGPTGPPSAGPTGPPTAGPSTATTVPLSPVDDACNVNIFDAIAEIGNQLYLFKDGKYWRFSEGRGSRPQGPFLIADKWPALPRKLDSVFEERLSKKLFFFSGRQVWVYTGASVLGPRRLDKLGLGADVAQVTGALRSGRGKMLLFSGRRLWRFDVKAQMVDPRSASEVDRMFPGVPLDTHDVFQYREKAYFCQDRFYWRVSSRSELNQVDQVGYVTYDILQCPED
72 kDa type IV collagenase, sequence (P08253 whole entry): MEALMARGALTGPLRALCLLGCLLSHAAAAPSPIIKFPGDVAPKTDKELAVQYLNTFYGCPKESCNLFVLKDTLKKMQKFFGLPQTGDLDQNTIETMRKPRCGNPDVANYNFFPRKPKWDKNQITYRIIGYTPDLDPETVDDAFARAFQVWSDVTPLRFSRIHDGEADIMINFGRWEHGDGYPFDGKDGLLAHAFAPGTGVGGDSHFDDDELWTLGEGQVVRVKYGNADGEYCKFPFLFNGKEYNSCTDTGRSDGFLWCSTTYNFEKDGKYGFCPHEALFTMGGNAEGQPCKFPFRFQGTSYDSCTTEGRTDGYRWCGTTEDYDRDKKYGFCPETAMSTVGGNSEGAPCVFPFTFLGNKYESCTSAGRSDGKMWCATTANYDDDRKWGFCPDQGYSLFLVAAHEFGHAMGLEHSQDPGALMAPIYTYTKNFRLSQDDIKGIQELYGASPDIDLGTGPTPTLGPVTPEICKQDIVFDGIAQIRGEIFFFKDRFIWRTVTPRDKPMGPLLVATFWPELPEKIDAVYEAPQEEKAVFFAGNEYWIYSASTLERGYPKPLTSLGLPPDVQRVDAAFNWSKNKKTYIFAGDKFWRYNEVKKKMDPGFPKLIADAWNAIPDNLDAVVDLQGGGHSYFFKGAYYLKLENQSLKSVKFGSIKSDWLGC

SMILES: CNC(=O)[C@H](Cc1c[nH]c2ccccc12)NC(=O)[C@@H](CC(=O)NNc1ccc([N+](=O)[O-])cc1)CC(C)C
IC50 [1]: 10000 nM
IC50 (Interstitial collagenase): > 10000 nM
IC50 [2]: > 10000 nM

SMILES: CCCCCC/C=C(\CC(=O)NNS(=O)(=O)c1ccc(-c2ccc(Br)cc2)cc1)C(=O)N[C@@H](Cc1c(-c2ccccc2)[nH]c2ccccc12)C(=O)NC
IC50 [3]: 732 nM
IC50 [1]: 1270 nM
IC50 (Stromelysin-1): 174 nM
IC50 (Interstitial collagenase): 2040 nM
IC50 [2]: 3780 nM

SMILES: CNC(=O)[C@H](Cc1c[nH]c2ccccc12)NC(=O)[C@@H](CC(=O)NNS(=O)(=O)c1ccc(Oc2ccccc2)cc1)CC(C)C
IC50 [1]: 45 nM
IC50 (Interstitial collagenase): 110 nM
IC50 [2]: 2800 nM

SMILES: CNC(=O)[C@H](Cc1c[nH]c2ccccc12)NC(=O)[C@@H](CC(=O)NNS(=O)(=O)c1ccc(N2C(=O)CCC2=O)cc1)CC(C)C
IC50 [3]: 8.5 nM
IC50 [1]: 79 nM
IC50 (Stromelysin-1): 920 nM
IC50 (Interstitial collagenase): 91 nM
IC50 (Matrilysin): 110 nM
IC50 [2]: 720 nM

SMILES: CCCCCC/C=C(\CC(=O)NNS(=O)(=O)c1ccc(-c2ccc(Br)cc2)cc1)C(=O)N[C@@H](Cc1c[nH]c2ccccc12)C(=O)NC
IC50 [3]: 2560 nM
IC50 [1]: 1810 nM
IC50 (Stromelysin-1): 2540 nM
Activity [2]: inactive

SMILES: CNC(=O)[C@H](Cc1c(-c2ccccc2)[nH]c2ccccc12)NC(=O)[C@@H](CC(=O)NNS(=O)(=O)c1ccc(-c2ccc(Br)cc2)cc1)CC(C)C
IC50 [3]: 18 nM
IC50 [1]: 247 nM
IC50 (Stromelysin-1): 53 nM
IC50 (Interstitial collagenase): 350 nM
IC50 [2]: 1240 nM

SMILES: CNC(=O)[C@H](Cc1c[nH]c2ccccc12)NC(=O)[C@@H](CC(=O)NNS(=O)(=O)c1ccc(-c2ccc(Br)cc2)cc1)CC(C)C
IC50 [3]: 3 nM
Ki [3]: 3.6 nM
IC50 [1]: 9.8 nM
Ki [1]: 8.5 nM
IC50 (Stromelysin-1): 1700 nM
Ki (Stromelysin-1): 415 nM
IC50 (Interstitial collagenase): 30 nM
IC50 (Matrilysin): 475 nM
Ki (Matrilysin): 523 nM
IC50 [2]: 17000 nM
Ki [2]: 1900 nM

SMILES: CNC(=O)[C@H](Cc1c[nH]c2ccccc12)NC(=O)[C@@H](CC(=O)NNc1ccc([N+](=O)[O-])cc1[N+](=O)[O-])CC(C)C
IC50 [1]: 10000 nM
IC50 (Interstitial collagenase): > 10000 nM
IC50 [2]: > 10000 nM

SMILES: CNC(=O)[C@H](Cc1c[nH]c2ccccc12)NC(=O)/C(=C/CCc1ccccc1)CC(=O)NNS(=O)(=O)c1ccc(-c2ccc(Br)cc2)cc1
IC50 [3]: 1250 nM
IC50 [1]: 310 nM
IC50 (Stromelysin-1): 3860 nM
IC50 (Interstitial collagenase): 1030 nM
IC50 [2]: 105 nM

SMILES: CNC(=O)[C@H](Cc1c[nH]c2ccccc12)NC(=O)[C@@H](CC(=O)NNc1ccc(Cl)c(Cl)c1)CC(C)C
IC50 [1]: 10000 nM
IC50 (Interstitial collagenase): 5600 nM
IC50 [2]: 1000 nM

SMILES: CNC(=O)[C@H](Cc1c(-c2ccccc2)[nH]c2ccccc12)NC(=O)/C(=C/CCc1ccccc1)CC(=O)NNS(=O)(=O)c1ccc(-c2ccc(Br)cc2)cc1
IC50 [3]: 827 nM
IC50 [1]: 65 nM
IC50 (Stromelysin-1): 463 nM
IC50 (Interstitial collagenase): 1080 nM
Activity [2]: inactive

Next, values leading:

IC50 (Stromelysin-1): 26 nM
IC50 [2]: 5.2 nM
SMILES: CNC(=O)[C@H](Cc1c[nH]c2ccccc12)NC(=O)[C@@H](CC(=O)NO)CC(C)C [ILOMASTAT]

IC50 [1]: 18 nM
IC50 (Interstitial collagenase): 290 nM
IC50 [2]: 190 nM
SMILES: CNC(=O)[C@H](Cc1c[nH]c2ccccc12)NC(=O)[C@@H](CC(=O)NNS(=O)(=O)c1ccc(Cl)cc1)CC(C)C

IC50 [1]: 300 nM
IC50 (Interstitial collagenase): 440 nM
IC50 [2]: 5100 nM
SMILES: CCCCCCCCCCCCCCCCS(=O)(=O)NNC(=O)C[C@@H](CC(C)C)C(=O)N[C@@H](Cc1c[nH]c2ccccc12)C(=O)NC

IC50 [1]: 92 nM
IC50 (Interstitial collagenase): 93 nM
IC50 [2]: 730 nM
SMILES: CNC(=O)[C@H](Cc1c[nH]c2ccccc12)NC(=O)[C@@H](CC(=O)NNS(=O)(=O)c1ccccc1N)CC(C)C

IC50 [1]: 10000 nM
IC50 (Interstitial collagenase): 330 nM
IC50 [2]: > 10000 nM
SMILES: CNC(=O)[C@H](Cc1c[nH]c2ccccc12)NC(=O)[C@@H](CC(=O)NNc1ccc(OC)cc1)CC(C)C

IC50 [3]: 11 nM
IC50 [1]: 37 nM
IC50 (Stromelysin-1): 1400 nM
IC50 (Interstitial collagenase): 150 nM
IC50 (Matrilysin): 6150 nM
IC50 [2]: 10000 nM
SMILES: CNC(=O)[C@H](Cc1c[nH]c2ccccc12)NC(=O)[C@@H](CC(=O)NNS(=O)(=O)c1ccc2ccccc2c1)CC(C)C

IC50 [1]: 1400 nM
IC50 (Interstitial collagenase): 980 nM
IC50 [2]: 9700 nM
SMILES: CCCCCCCCCCCCS(=O)(=O)NNC(=O)C[C@@H](CC(C)C)C(=O)N[C@@H](Cc1c[nH]c2ccccc12)C(=O)NC

IC50 [1]: 100 nM
IC50 (Interstitial collagenase): 4000 nM
IC50 [2]: 3100 nM
SMILES: CNC(=O)[C@H](Cc1c[nH]c2ccccc12)NC(=O)[C@@H](CC(=O)NNS(=O)(=O)c1c(C(C)C)cc(C(C)C)cc1C(C)C)CC(C)C

IC50 [1]: 740 nM
IC50 (Interstitial collagenase): 5600 nM
IC50 [2]: 3700 nM
SMILES: CNC(=O)[C@H](Cc1c[nH]c2ccccc12)NC(=O)[C@@H](CC(=O)NNS(C)(=O)=O)CC(C)C

IC50 [1]: 310 nM
IC50 (Interstitial collagenase): 490 nM
IC50 [2]: 1500 nM
SMILES: CNC(=O)[C@H](Cc1c[nH]c2ccccc12)NC(=O)[C@@H](CC(=O)NNS(=O)(=O)c1ccc([N+](=O)[O-])cc1)CC(C)C

IC50 [1]: 320 nM
IC50 (Interstitial collagenase): 850 nM
IC50 [2]: 1100 nM
SMILES: CNC(=O)[C@H](Cc1c[nH]c2ccccc12)NC(=O)[C@@H](CC(=O)NNS(=O)(=O)c1ccccc1[N+](=O)[O-])CC(C)C

Ratio IC50 (Homo sapiens): 10
IC50 [1]: 24 nM
IC50 (Interstitial collagenase): 250 nM
IC50 [2]: 2600 nM
SMILES: CNC(=O)[C@H](Cc1c[nH]c2ccccc12)NC(=O)[C@@H](CC(=O)NNS(=O)(=O)c1ccc(C)cc1)CC(C)C
